According to ChEMBL document CHEMBL1129987, “Structure-based design of nonpeptidic HIV protease inhibitors: the sulfonamide-substituted cyclooctylpyramones” (J Med Chem, 1997):
Each block holds one molecule with its values, some of them ahead of it.

How the values were obtained:
[1] = Half-life was measured after intravenous administration of 1.8 mg/kg of drug in male Beagle dogs; format: ADME, organism-based, Canis lupus familiaris; parameters: dose 1.8 mg/kg, route intravenous; conditions: dog, in vivo
[2] = Half-life was measured after intravenous administration of 2.7 mg/kg of drug in male Dawley rats; format: ADME, organism-based; parameters: dose 2.7 mg/kg, route intravenous; conditions: Sprague-Dawley, rat, in vivo
[3] = Maximum time taken by the drug to reach peak concentration after peroral administration of 5.2 mg/kg of drug male in Dawley rats; format: ADME, organism-based; parameters: dose 5.2 mg/kg, route oral; conditions: Sprague-Dawley, rat, in vivo, po
[4] = Apparent volume of distribution was obtained after intravenous administration of 1.8 mg/kg of drug in male Beagle dogs; format: ADME, organism-based, Canis lupus familiaris; parameters: dose 1.8 mg/kg, route intravenous; conditions: dog, in vivo, read-out: Vss
[5] = Oral bioavailability in rat (Sprague-Dawley) (male) (dose 5.2 mg/kg p.o.); format: ADME, organism-based; conditions: in vivo
[6] = Apparent volume of distribution was obtained after intravenous administration of 2.7 mg/kg of drug in male Dawley rats; format: ADME, organism-based; parameters: dose 2.7 mg/kg, route intravenous; conditions: Sprague-Dawley, rat, in vivo, read-out: Vss
[7] = Maximum concentration was measured after peroral administration of 10 mg/kg of drug in male Beagle dogs; format: ADME, organism-based, Canis lupus familiaris; parameters: dose 10 mg/kg, route oral; conditions: dog, in vivo, po
Summary of the method: (§1)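 Male beagle dogs received a 10 mg/kg oral dose. tmax is reported as a range. Bioavailability was calculated as %F = (AUCpo/AUCiv) × (doseiv/dosepo) against a separate iv study. Values are mean ± SD, n = 3.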

[8] = Maximum time taken by the drug to reach peak concentration after peroral administration of 10 mg/kg of drug male in male Beagle dogs; format: ADME, organism-based, Canis lupus familiaris; parameters: dose 10 mg/kg, route oral; conditions: dog, in vivo, po; summary of the method: as §1
[9] = target: Human immunodeficiency virus type 1 protease (Human immunodeficiency virus 1, UniProt Q72874); assay: Binding affinity against HIV-1 protease
[10] = Total plasma clearance value was obtained after intravenous administration of 2.7 mg/kg of drug in male Dawley rats; format: ADME, organism-based; parameters: dose 2.7 mg/kg, route intravenous; conditions: Sprague-Dawley, rat
[11] = Oral bioavailability in dog (Beagle) (male) (dose 10 mg/kg p.o.); format: ADME, organism-based, Canis lupus familiaris; conditions: in vivo; summary of the method: as §1
[12] = Maximum concentration was measured after peroral administration of 5.2 mg/kg of drug in male Dawley rats; format: ADME, organism-based; parameters: dose 5.2 mg/kg, route oral; conditions: Sprague-Dawley, rat, in vivo, po
[13] = Median cell culture toxic dose was evaluated against H9 cell line; format: ADME, cell-based; conditions: human, H9 cells; read-out: CCTD50
[14] = test system: Human immunodeficiency virus 1; assay: Antiviral activity in HIV-1 infected H9 cells; format: functional; conditions: Human immunodeficiency virus 1, H9; read-out: ED50 (the source's name)
Summary of the method: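 H9 cells infected with HIV-1 IIIB at MOI about 0.005, spun down (200g, 10 min), resuspended at 8 × 10^5 cells/mL in RPMI Complete and mixed with compound; final DMSO 0.1%, triplicate per concentration. After 5 days at 37 °C in 5% CO2, supernatant p24 antigen was measured by ELISA. ED50 is the drug amount that reduces p24 by 50% versus DMSO drug-free controls.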

[15] = Total plasma clearance value was obtained after intravenous administration of 1.8 mg/kg of drug in male Beagle dogs; format: ADME, organism-based, Canis lupus familiaris; parameters: dose 1.8 mg/kg, route intravenous; conditions: dog
Rattus norvegicus [16] = assay: Apparent volume of distribution was obtained after intravenous administration of 2.8 mg/kg of drug in male Dawley rats; format: ADME, organism-based; parameters: dose 2.8 mg/kg, route intravenous; conditions: in vivo
[17] = Maximum time taken by the drug to reach peak concentration after peroral administration of 5.2 mg/kg of drug in male Dawley rats; format: ADME, organism-based; parameters: dose 5.2 mg/kg, route oral; conditions: Sprague-Dawley, rat, in vivo, po
Rattus norvegicus [18] = assay: Half-life was measured after intravenous administration of […] mg/kg of drug in male Dawley rats; format: ADME, organism-based; conditions: in vivo, 2.8 mg/kg
Rattus norvegicus [19] = assay: Total plasma clearance value was obtained after intravenous administration of […] mg/kg of drug in male Dawley rats; format: ADME, organism-based; conditions: in vivo, 2.8 mg/kg
[20] = Maximum concentration was measured after peroral administration of 5.1 mg/kg of drug in male Dawley rats; format: ADME, organism-based; parameters: dose 5.1 mg/kg, route oral; conditions: Sprague-Dawley, rat, in vivo, po
[21] = Apparent volume of distribution was obtained after intravenous administration of 4.9 mg/kg of drug in male Beagle dogs; format: ADME, organism-based, Canis lupus familiaris; parameters: dose 4.9 mg/kg, route intravenous; conditions: dog, in vivo, read-out: Vss
[22] = Half-life was measured after intravenous administration of 2.5 mg/kg of drug in male Dawley rats; format: ADME, organism-based; parameters: dose 2.5 mg/kg, route intravenous; conditions: Sprague-Dawley, rat, in vivo
[23] = Total plasma clearance value was obtained after intravenous administration of 4.9 mg/kg of drug in male Beagle dogs; format: ADME, organism-based, Canis lupus familiaris; parameters: dose 4.9 mg/kg, route intravenous; conditions: dog
[24] = Half-life was measured after intravenous administration of 4.9 mg/kg of drug in male Beagle dogs; format: ADME, organism-based, Canis lupus familiaris; parameters: dose 4.9 mg/kg, route intravenous; conditions: dog, in vivo
[25] = Maximum time taken by the drug to reach peak concentration after peroral administration of 5.1 mg/kg of drug male in Dawley rats; format: ADME, organism-based; parameters: dose 5.1 mg/kg, route oral; conditions: Sprague-Dawley, rat, in vivo, po
[26] = Oral bioavailability in rat (Sprague-Dawley) (male) (dose 5.1 mg/kg p.o.); format: ADME, organism-based; conditions: in vivo
[27] = Total plasma clearance value was obtained after intravenous administration of 2.5 mg/kg of drug in male Dawley rats; format: ADME, organism-based; parameters: dose 2.5 mg/kg, route intravenous; conditions: Sprague-Dawley, rat
[28] = Apparent volume of distribution was obtained after intravenous administration of 2.6 mg/kg of drug in male Dawley rats; format: ADME, organism-based; parameters: dose 2.6 mg/kg, route intravenous; conditions: Sprague-Dawley, rat, in vivo, read-out: Vss
[29] = Maximum time taken by the drug to reach peak concentration after peroral administration of 5.0 mg/kg of drug in male Dawley rats; format: ADME, organism-based; parameters: dose 5 mg/kg, route oral; conditions: Sprague-Dawley, rat, in vivo, po
[30] = Total plasma clearance value was obtained after intravenous administration of 2.6 mg/kg of drug in male Dawley rats; format: ADME, organism-based; parameters: dose 2.6 mg/kg, route intravenous; conditions: Sprague-Dawley, rat
[31] = Half-life was measured after intravenous administration of 2.6 mg/kg of drug in male Dawley rats; format: ADME, organism-based; parameters: dose 2.6 mg/kg, route intravenous; conditions: Sprague-Dawley, rat, in vivo
[32] = Oral bioavailability in rat (Sprague-Dawley) (male) (dose 5 mg/kg); format: ADME, organism-based; conditions: in vivo
[33] = Maximum concentration was measured after peroral administration of 5.0 mg/kg of drug in male Dawley rats; format: ADME, organism-based; parameters: dose 5 mg/kg, route oral; conditions: Sprague-Dawley, rat, in vivo, po

- half-life [1]: 34.2 min
- half-life [2]: 372 min
- Tmax [3]: 15 min
- Vd [4]: 0.08 L/kg
- bioavailability [5]: 50%
- Vd [6]: 0.16 L/kg
- Cmax [7]: 61 µM
- Tmax [8]: 30 min
- Ki [9]: 0.0031 µM
- clearance [10]: 0.717 mL/min/kg
- bioavailability [11]: 107%
- Cmax [12]: 31 µM
- EC50 [14]: 2 µM
- clearance [15]: 3.17 mL/min/kg
Structure (SMILES): O=c1c2c(oc(O)c1C(c1cccc(NS(=O)(=O)c3ccc(F)cc3)c1)C1CC1)CCCCCC2 (centres undefined)
- CC50 [13]: 68 µM

- Vss (Rattus norvegicus [16]): 0.15 L/kg
- bioavailability [5]: 53%
- Tmax [17]: 15 min
- T1/2 (Rattus norvegicus [18]): 360 min
- CL (Rattus norvegicus [19]): 0.067 mL/min/kg
- Ki [9]: 0.0021 µM
- Cmax [12]: 24 µM
- EC50 [14]: > 10 µM
Structure (SMILES): O=c1c2c(oc(O)c1[C@@H](c1cccc(NS(=O)(=O)c3ccc(F)cc3)c1)C1CC1)CCCCCC2
- CC50 [13]: > 30 µM

- Cmax [20]: 24 µM
- Vd [21]: 0.085 L/kg
- half-life [22]: 180 min
- clearance [23]: 0.733 mL/min/kg
- half-life [24]: 378 min
- Tmax [8]: 30 min
- bioavailability [11]: 77%
- Tmax [25]: 15 min
- EC50 [14]: 1.3 µM
- bioavailability [26]: 42%
- clearance [27]: 1.25 mL/min/kg
Structure (SMILES): N#Cc1ccc(S(=O)(=O)Nc2cccc(C(c3c(O)c4c(oc3=O)CCCCCC4)C3CC3)c2)cc1 (centres undefined)
- CC50 [13]: 90 µM

- Vd [28]: 0.15 L/kg
- Tmax [29]: 15 min
- clearance [30]: 0.933 mL/min/kg
- half-life [31]: 450 min
- bioavailability [32]: 31%
- Cmax [33]: 13 µM
- EC50 [14]: 8.3 µM
Structure (SMILES): N#Cc1ccc(S(=O)(=O)Nc2cccc([C@H](c3c(O)oc4c(c3=O)CCCCCC4)C3CC3)c2)cc1
- CC50 [13]: > 30 µM
